ChEMBL document CHEMBL1158629, “Synthesis, in vitro and in vivo evaluation of [11C]MMTP: a potential PET ligand for mGluR1 receptors” (Bioorg Med Chem Lett, 2010)

Legend:
Type in all cases: ADME, organism-based
[1] = Ratio of drug uptake in caudate to cerebellum of baboon brain at 5 +/- 0.5 mCi, iv after 35 mins; settings: papio hamadryas, in vivo
In short: (§1)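 Fasted baboons were immobilized with ketamine (10 mg/kg, i.m.) and maintained on 1.5~2.0 % isoflurane via endotracheal tube. Core temperature was held at 37°C on a heated water blanket during PET scanning.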

[2] = Metabolic stability in baboon brain assessed as compound remaining at 5 +/- 0.5 mCi, iv after 30 mins; settings: papio hamadryas, in vivo, 0.5 h
[3] = Ratio of drug uptake in caudate to cerebellum of baboon brain at 5 +/- 0.5 mCi, iv after 85 mins; settings: papio hamadryas, in vivo; in short: as §1
[4] = Metabolic stability in baboon brain assessed as compound remaining at 5 +/- 0.5 mCi, iv after 90 mins; settings: papio hamadryas, in vivo, 1.5 h
[5] = Ratio of drug uptake in amygdala to cerebellum of baboon brain at 5 +/- 0.5 mCi, iv after 85 mins; settings: papio hamadryas, in vivo; in short: as §1
[6] = Ratio of drug uptake in frontal cortex to cerebellum of baboon brain at 5 +/- 0.5 mCi, iv after 35 mins; settings: papio hamadryas, in vivo; in short: as §1
[7] = Ratio of drug uptake in caudate to cerebellum of baboon brain at 5 +/- 0.5 mCi, iv after 65 mins; settings: papio hamadryas, in vivo, pooled result: one value given for 5 cell lines, strains, targets or settings; in short: as §1
[8] = Ratio of drug uptake in frontal cortex to cerebellum of baboon brain at 5 +/- 0.5 mCi, iv after 85 mins; settings: papio hamadryas, in vivo; in short: as §1
[9] = Ratio of drug uptake in putamen to cerebellum of baboon brain at 5 +/- 0.5 mCi, iv after 35 mins; settings: papio hamadryas, in vivo; in short: as §1
[10] = Ratio of drug uptake in hippocampus to cerebellum of baboon brain at 5 +/- 0.5 mCi, iv after 35 mins; settings: papio hamadryas, in vivo; in short: as §1
[11] = Ratio of drug uptake in putamen to cerebellum of baboon brain at 5 +/- 0.5 mCi, iv after 85 mins; settings: papio hamadryas, in vivo; in short: as §1
[12] = Ratio of drug uptake in amygdala to cerebellum of baboon brain at 5 +/- 0.5 mCi, iv after 35 mins; settings: papio hamadryas, in vivo; in short: as §1
[13] = Ratio of drug uptake in hippocampus to cerebellum of baboon brain at 5 +/- 0.5 mCi, iv after 85 mins; settings: papio hamadryas, in vivo; in short: as §1

Ratio [1]: 2 | Stability [2]: 45% | Ratio [3]: 1.6 | Stability [4]: 30% | Ratio [5]: 1.6 | Ratio [6]: 2 | Ratio [7]: 1.65 | Ratio [8]: 1.6 | Ratio [9]: 2 | Ratio [10]: 2 | Ratio [11]: 1.6 | Ratio [12]: 2 | Ratio [13]: 1.6
Compound: CN(C)c1ccnc2sc3c(=O)n(-c4ccc(O[11CH3])cc4)cnc3c12
